Columns and labels:
[1] = tested on: A549; test: Induction of apoptosis in human A549 cells assessed as viable cells at 25 uM after 72 hrs by annexinV-APC/7-AAD staining based flow cytometry (reference value: 92.08%); format: functional; conditions: A549, 72 h, read-out: Activity
[2] = tested on: A549; test: Induction of apoptosis in human A549 cells assessed as late apoptotic cells at 1 uM after 72 hrs by annexinV-APC/7-AAD staining based flow cytometry (reference value: 1.81%); format: functional
[3] = tested on: A549; test: Antiproliferative activity against human A549 cells after 72 hrs by MTT assay; format: functional, cell-based; conditions: A549, 72 h
Method in brief: (§1)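 Cells seeded at 5×10^4/well, grown 24 h at 37 °C in 5% CO₂, then exposed to compounds dissolved in DMSO at a range of concentrations for 72 h. MTT (5 mg/mL in PBS) added for 4 h, then OD read at 570 nm. IC50 taken from dose-response curves, mean ± S.D. of three independent experiments.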

[4] = target: T1, Polyunsaturated fatty acid 5-lipoxygenase (Rattus norvegicus, UniProt P12527); test: Inhibition of 5-LOX in Sprague-Dawley rat leukocytes assessed as A23187 stimulated LTB4 production pretreated for 30 mins followed by addition of A23187 for 30 mins by EIA; format: cell-based
T1 sequence (P12527 whole entry): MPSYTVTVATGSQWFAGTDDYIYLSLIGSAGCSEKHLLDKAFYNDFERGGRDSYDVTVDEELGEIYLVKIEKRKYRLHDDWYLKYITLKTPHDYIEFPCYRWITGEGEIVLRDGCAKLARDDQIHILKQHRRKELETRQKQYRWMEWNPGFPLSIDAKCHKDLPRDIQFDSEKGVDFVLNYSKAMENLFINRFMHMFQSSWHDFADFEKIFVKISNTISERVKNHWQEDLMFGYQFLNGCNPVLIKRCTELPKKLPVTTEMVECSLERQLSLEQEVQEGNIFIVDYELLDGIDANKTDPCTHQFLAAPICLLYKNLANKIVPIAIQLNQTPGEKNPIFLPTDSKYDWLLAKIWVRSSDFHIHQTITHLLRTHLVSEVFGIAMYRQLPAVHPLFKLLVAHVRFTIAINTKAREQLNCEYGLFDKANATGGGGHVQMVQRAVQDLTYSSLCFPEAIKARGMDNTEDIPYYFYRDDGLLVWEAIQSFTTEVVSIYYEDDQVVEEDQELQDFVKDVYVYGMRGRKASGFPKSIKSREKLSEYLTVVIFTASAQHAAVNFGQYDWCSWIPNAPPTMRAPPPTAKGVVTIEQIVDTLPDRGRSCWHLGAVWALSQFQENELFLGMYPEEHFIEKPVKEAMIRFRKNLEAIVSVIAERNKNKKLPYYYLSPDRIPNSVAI
Method in brief: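 Rat peritoneal leukocytes collected from Sprague-Dawley rats primed i.p. with 0.2% glycogen (20 mL/kg). Cells in Hanks solution plated at 1.0×10^6/well and held 10 min at 37 °C. Pretreated 30 min with L-cysteine (10 mM), indomethacin (1 mg/L) and compound or DMSO. A23187 added for 30 min. LTB4 in the clarified supernatant measured by EIA; % inhibition from OD; IC50 by Bliss method.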

[5] = tested on: A549; test: Induction of apoptosis in human A549 cells assessed as late apoptotic cells at 25 uM after 72 hrs by annexinV-APC/7-AAD staining based flow cytometry (reference value: 1.81%); format: functional
[6] = tested on: A549; test: Cell cycle arrest in human A549 cells assessed as accumulation at G1 phase at 1 uM after 72 hrs by propidium iodide staining based flow cytometry (reference value: 53.66%); format: functional
[7] = tested on: A549; test: Induction of apoptosis in human A549 cells assessed as early apoptotic cells at 5 uM after 72 hrs by annexinV-APC/7-AAD staining based flow cytometry (reference value: 5.7%); format: functional
[8] = tested on: A549; test: Cell cycle arrest in human A549 cells assessed as accumulation at S phase at 5 uM after 72 hrs by propidium iodide staining based flow cytometry (reference value: 42.46%); format: functional
[9] = tested on: A549; test: Induction of apoptosis in human A549 cells assessed as necrotic cells at 1 uM after 72 hrs by annexinV-APC/7-AAD staining based flow cytometry (reference value: 0.41%); format: functional
[10] = Selectivity index, ratio of IC50 for rat COX2 to IC50 for calf COX1
Method in brief: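 Ratio of COX-2 IC50 to COX-1 IC50. COX-2 was measured in rat peritoneal macrophages: 1.0×10^6/well in RPMI 1640 with 5% FCS, grown 24 h, COX-1 inactivated with 1 mM aspirin, COX-2 induced with LPS 1 µg/mL for 6 h, compound added for 30 min, then arachidonic acid 10 µM for 20 min, PGE2 read by EIA. COX-1 was measured in calf aortic endothelial cells by 6-keto-PGF1α radioimmunoassay.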

[11] = Antiproliferative activity against human Caco2 cells after 72 hrs by MTT assay; format: functional, cell-based; conditions: Caco-2, 72 h; method in brief: as §1
[12] = tested on: A549; test: Induction of apoptosis in human A549 cells assessed as viable cells at 1 uM after 72 hrs by annexinV-APC/7-AAD staining based flow cytometry (reference value: 92.08%); format: functional; conditions: A549, 72 h, read-out: Activity
[13] = tested on: A549; test: Cell cycle arrest in human A549 cells assessed as accumulation at S phase at 1 uM after 72 hrs by propidium iodide staining based flow cytometry (reference value: 42.46%); format: functional
[14] = tested on: A549; test: Induction of apoptosis in human A549 cells assessed as viable cells at 5 uM after 72 hrs by annexinV-APC/7-AAD staining based flow cytometry (Rvb =92.08%); format: functional; conditions: A549, 72 h, read-out: Activity
[15] = tested on: A549; test: Cell cycle arrest in human A549 cells assessed as accumulation at S phase at 25 uM after 72 hrs by propidium iodide staining based flow cytometry (reference value: 42.46%); format: functional
[16] = tested on: A549; test: Induction of apoptosis in human A549 cells assessed as early apoptotic cells at 1 uM after 72 hrs by annexinV-APC/7-AAD staining based flow cytometry (reference value: 5.7%); format: functional
[17] = Antiproliferative activity against human PC3 cells after 72 hrs by MTT assay; format: functional, cell-based; conditions: PC-3, 72 h; method in brief: as §1
[18] = tested on: A549; test: Cell cycle arrest in human A549 cells assessed as accumulation at G2 phase at 1 uM after 72 hrs by propidium iodide staining based flow cytometry (reference value: 3.88%); format: functional
[19] = tested on: A549; test: Cell cycle arrest in human A549 cells assessed as accumulation at G2 phase at 25 uM after 72 hrs by propidium iodide staining based flow cytometry (reference value: 3.88%); format: functional
[20] = tested on: A549; test: Cell cycle arrest in human A549 cells assessed as accumulation at G1 phase at 5 uM after 72 hrs by propidium iodide staining based flow cytometry (reference value: 53.66%); format: functional
[21] = tested on: A549; test: Induction of apoptosis in human A549 cells assessed as necrotic cells at 25 uM after 72 hrs by annexinV-APC/7-AAD staining based flow cytometry (Rvb =0.41%); format: functional
[22] = tested on: A549; test: Induction of apoptosis in human A549 cells after 3 days by annexinV-APC/7-AAD staining based flow cytometry; format: functional, cell-based
[23] = tested on: A549; test: Cell cycle arrest in human A549 cells assessed as accumulation at G2 phase at 5 uM after 72 hrs by propidium iodide staining based flow cytometry (reference value: 3.88%); format: functional
[24] = tested on: A549; test: Induction of apoptosis in human A549 cells assessed as late apoptotic cells at 5 uM after 72 hrs by annexinV-APC/7-AAD staining based flow cytometry (reference value: 1.81%); format: functional

- IC50 [3]: 9.52 µM
- IC50 [4]: 0.71 µM
- Ratio IC50 [10]: 0.014
Structure (SMILES): CS(=O)(=O)c1ccc(-c2nc(SCCCOC(=O)/C=C/c3ccc(O)c(O)c3)nn2-c2ccc(F)cc2)cc1
- viability at 25 µM [1]: 55.1%
- Activity [2]: 3.13%
- Activity [5]: 6.15%
- Activity [6]: 49.85%
- Activity [7]: 23.68%
- Activity [8]: 40.9%
- Activity [9]: 0.91%
- IC50 [11]: 11.2 µM
- viability at 1 µM [12]: 86.2%
- Activity [13]: 42.92%
- viability at 5 µM [14]: 67.8%
- Activity [15]: 32.19%
- Activity [16]: 9.73%
- IC50 [17]: 10.1 µM
- Activity [18]: 7.24%
- Activity [19]: 20.53%
- Activity [20]: 45.34%
- Activity [21]: 1.51%
- Activity [22]: Dose-dependent effect
- Activity [23]: 13.76%
- Activity [24]: 6.37%
